Source: ChEMBL document CHEMBL1777774, “A novel, broad-spectrum antitumor compound containing the 1-hydroxycyclohexa-2,5-dien-4-one group: the disclosure of a new antitumor pharmacophore in protoapigenone 1” (Bioorg Med Chem Lett, 2011)
pIC50: −log10 of the molar value.

What was measured:
H22 = assay: Antitumor activity against mouse H22 tumor-nearing ICR mouse assessed as inhibition of tumor growth at 10 mg/kg, ip for 7 days measured on day 9; format: functional; conditions: route intraperitoneal
How it was run: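 ICR mice given H22 ascites cells from serial passage, 0.2 ml of 1×10^7 cells/ml injected subcutaneously into right flank, 10 mice per group. From day 2, 10 mg/kg/day ip in 10% ethanol (10 ml/kg) for 7 days. Cyclophosphamide 10 mg/kg as reference, vehicle-treated tumor model group. Killed day 9, tumors weighed. Inhibition = (model − treated tumor weight)/model weight × 100%.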

U-266 = assay: Antitumor activity against human U266 cells assessed as cell proliferation after 24 hrs by MTT assay; format: functional, cell-based; conditions: U-266, 24 h
How it was run: (§1)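 Cells seeded at 2000 per well in 96-well plates and allowed to adhere. Compounds in DMSO, diluted in culture medium, added at 0.1–100 μM (eight wells per concentration) for 24 h. DMSO vehicle control. MTT 0.5 mg/mL (in PBS) for 4 h, then medium removed and DMSO added, absorbance read at 570 nm. IC50 from concentration vs percent absorbance plot. Mean ± SD, n = 4.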

Mus musculus [1] = assay: Toxicity in […] H22 tumor-nearing ICR mouse assessed as thymus index at 10 mg/kg, ip for 7 days measured on day 9 relative to control; format: organism-based; design: dose 10 mg/kg, route intraperitoneal; conditions: in vivo, 168 h
How it was run: (§2)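 H22-bearing ICR mice (10 per group, plus a saline-injected normal group) dosed ip at 10 mg/kg/day in 10% ethanol for 7 days from day 2. Vehicle given to controls. On day 9 blood was taken for WBC count, and body weight, thymus and spleen were weighed. Thymus or spleen index = organ weight (mg)/body weight (g).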

HEK293 = assay: Cytotoxicity against human HEK293 cells assessed as cell proliferation after 24 hrs by MTT assay; format: cell-based; conditions: HEK293, 24 h; how it was run: as §1
MCF7 = assay: Antitumor activity against human MCF7 cells assessed as cell proliferation after 24 hrs by MTT assay; format: functional, cell-based; conditions: MCF7, 24 h; how it was run: as §1
RPMI-8226 = assay: Antitumor activity against human RPMI8226 cells assessed as cell proliferation after 24 hrs by MTT assay; format: functional, cell-based; conditions: RPMI-8226, 24 h; how it was run: as §1
HepG2 = assay: Antitumor activity against human HepG2 cells assessed as cell proliferation after 24 hrs by MTT assay; format: functional, cell-based; conditions: HepG2, 24 h; how it was run: as §1
Mus musculus [2] = assay: Toxicity in […] H22 tumor-nearing ICR mouse assessed as white blood cell count at 10 mg/kg, ip for 7 days measured on day 9 relative to control; format: organism-based; design: dose 10 mg/kg, route intraperitoneal; conditions: in vivo, 168 h; how it was run: as §2
Mus musculus [3] = assay: Toxicity in […] H22 tumor-nearing ICR mouse assessed as decrease in total nucleated bone marrow cells at 10 mg/kg, ip for 7 days measured on day 9; format: organism-based; design: dose 10 mg/kg, route intraperitoneal; scale not given: the % may be the effect or the level left; conditions: in vivo, 168 h
How it was run: (§3)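 H22-bearing ICR mice dosed ip 10 mg/kg/day in 10% ethanol for 7 days from day 2, with vehicle controls. Killed day 9 and femoral marrow flushed. Nucleated cells counted with a Coulter Counter. Granulocytic and erythroid cells per femur counted on May-Grünwald-Giemsa-stained marrow smears.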

Mus musculus [4] = assay: Toxicity in […] H22 tumor-nearing ICR mouse assessed as spleen index at 10 mg/kg, ip for 7 days measured on day 9 relative to control; format: organism-based; design: dose 10 mg/kg, route intraperitoneal; conditions: in vivo, 168 h; how it was run: as §2
PANC-1 = assay: Antitumor activity against human PANC1 cells assessed as cell proliferation after 24 hrs by MTT assay; format: functional, cell-based; conditions: PANC-1, 24 h; how it was run: as §1
SK-OV-3 = assay: Antitumor activity against human SKOV3 cells assessed as cell proliferation after 24 hrs by MTT assay; format: functional, cell-based; conditions: SK-OV-3, 24 h; how it was run: as §1
MDA-MB-231 = assay: Antitumor activity against human MDA-MB-231 cells assessed as cell proliferation after 24 hrs by MTT assay; format: functional, cell-based; conditions: MDA-MB-231, 24 h; how it was run: as §1
Mus musculus [5] = assay: Toxicity in […] H22 tumor-nearing ICR mouse assessed as decrease in ratio of granulocytic and erythroid cell system at 10 mg/kg, ip for 7 days measured on day 9; format: organism-based, Erythrocyte; design: dose 10 mg/kg, route intraperitoneal; scale not given: the % may be the effect or the level left; conditions: in vivo, 168 h; how it was run: as §3
PC-3 = assay: Antitumor activity against human PC3 cells assessed as cell proliferation after 24 hrs by MTT assay; format: functional, cell-based; conditions: PC-3, 24 h; how it was run: as §1
PBMC = assay: Cytotoxicity against human PBMC assessed as cell proliferation after 24 hrs by MTT assay; format: cell-based; how it was run: as §1
Mus musculus [6] = assay: Toxicity in […] H22 tumor-nearing ICR mouse assessed as body weight at 10 mg/kg, ip for 7 days measured on day 9 relative to control; format: organism-based; design: dose 10 mg/kg, route intraperitoneal; conditions: in vivo, 168 h; how it was run: as §2

SMILES	inhibition in vivo at 10 mg/kg (H22)	pIC50 (U-266)	Activity (Mus musculus [1])	pIC50 (HEK293)	pIC50 (MCF7)	pIC50 (RPMI-8226)	pIC50 (HepG2)	Activity (Mus musculus [2])	Activity (Mus musculus [3])	Activity (Mus musculus [4])	pIC50 (PANC-1)	pIC50 (SK-OV-3)	pIC50 (MDA-MB-231)	Activity (Mus musculus [5])	pIC50 (PC-3)	pIC50 (PBMC)	Activity (Mus musculus [6])
O=P1(N(CCCl)CCCl)NCCCO1 (stereo not given) [CYCLOPHOSPHAMIDE ANHYDROUS]	41.7%	–	–	–	–	–	–	–	–	–	–	–	–	–	–	–	–
O=C1C=CC(O)(c2cc(=O)c3c(O)cc(O)cc3o2)C=C1 [PROTOAPIGENONE]	< 5%	5.12	Non-toxic	5.17	5.26	5.41	5.11	Non-toxic	51.52%	Non-toxic	4.66	6.15	5.77	36.9%	5.21	5.09	Non-toxic
O=C1C=CC(O)(c2cc(=O)cco2)C=C1	34.1%	5.03	Non-toxic	4.52	6.15	4.87	5.75	Non-toxic	Non-toxic	Non-toxic	5.51	6.19	6.42	Non-toxic	5.46	4.31	Non-toxic
